Assay: Toxicity liver stage against HepG2, at 10uM
Assay type: cell-based
Design: test concentration 10 uM, cell line HepG2-A16-CD81EGFP
Conditions: human, HepG2-A16-CD81EGFP cells; read-out: INHIBITION
In short: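 Uninfected HepG2-A16-CD81EGFP cells, 3 × 10^3 per well, 1536-well, plated on prespotted compound at 10 μM final, parasite-free screening media added to match infected plates; puromycin 10 μM positive, DMSO 0.5% negative; run in parallel with 48 h PbLuc assay at 37 °C, 5% CO2; viability by CellTiter-Glo luminescence, normalized to controls.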

| SMILES | cytotoxicity at 10 µM [%] |
| --- | --- |
| O=C1CCCN1Cc1ncn2c1CN(C(=O)Cc1cccs1)CCC2 | 5.26 |
| Cc1ccc(N2Cc3cnn(Cc4ccc(F)cc4)c3C2)nn1 | 0.209 |
| Cc1ccc(OCC(C)NS(=O)(=O)Cc2ccon2)cc1 (stereo unspecified) | -4.84 |
| O=C(CN1CCCS(=O)(=O)CC1)NCc1ccccc1F | 3.76 |
| Cc1cnn(CCNCC(=O)N(C)C(C)c2ccccc2)c1 (stereo unspecified) | 8.83 |
| CN(Cc1ccc2c(c1)OCO2)Cc1nc(Cc2ccccc2)no1 | -2.59 |
| COCc1ncc(-c2nccn2CCN(C)C)cn1 | 0.126 |
| CC(Cn1cccn1)NCc1nc(-c2cccs2)no1 (stereo unspecified) | -8.7 |
| Cc1ccc(CNc2cc3c(cc2Cl)NC(=O)CO3)cc1C | 0.651 |
| COCC1CN(Cc2ccccn2)Cc2nn(C)cc21 (stereo unspecified) | -87.5 |
| CN(Cc1cccnc1)C(=O)NC1CCN(Cc2ccccn2)CC1 | -18.2 |
| COCC1c2c(cnn2C)CCN1C(=O)c1cc(C)on1 (stereo unspecified) | -79.5 |
| CC1(C(=O)NCc2cccnc2Oc2ccc(F)c(F)c2)CCCNC1 (stereo unspecified) | -0.37 |
| Cc1cccc(OC2CCN(Cc3ncc[nH]3)CC2)c1 | -7.15 |
| Cc1ccc(CN(C)C(=O)CN2CCCCC2Cn2cncn2)cc1 (stereo unspecified) | 17.7 |
| Cc1cn2c(n1)CCC(NC(=O)c1ccc(CS(C)(=O)=O)cc1)C2 (stereo unspecified) | -2.19 |
| CN(C)CC1COCCN1C(=O)c1ccccc1C(=O)c1ccccc1 (stereo unspecified) | 1.12 |
| CCc1cnc(N2C[C@H](OCc3csc(C)n3)[C@H]3COC[C@H]32)nc1 | -2.51 |
| CN(Cc1nnc(C2CC2)n1C)S(=O)(=O)c1ccc(F)c(C#N)c1 | 18.4 |
| N#CC1(NC(=O)c2nccc3ccccc23)CCC1 | 6.13 |
| Cc1ccc(C(=O)N2CCSCC2)cc1N1CCNC1=O | -6.33 |
| CC1CCN(CCCNC(=O)NC(C)c2nncn2C)CC1 (stereo unspecified) | -11.6 |
| OCC1(CC2CC2)CCCN(Cc2cnc(N3CCOCC3)nc2)C1 (stereo unspecified) | -0.274 |

| SMILES | cytotoxicity at 10 µM [%] |
| --- | --- |
| Cn1cc(I)c(C(=O)NC2CCCC2)n1 | 5.53 |
| CNC(=O)c1ccc(C(=O)N2CCCC(n3nc(C)cc3C)C2)cn1 (stereo unspecified) | -5.61 |
| COCc1cn(CC2CCN(Cc3c(C)[nH]c4ccccc34)CC2)nn1 | -5.36 |
| CC(Oc1ccc(OCc2ncc(C(C)C)o2)cc1)C(N)=O (stereo unspecified) | -10.4 |
| CC(=O)N1CCN(C(=O)NCCCc2cn[nH]c2C)CC1 | 12.1 |
| CCCS(=O)(=O)C(C)C(=O)Nc1ccc2oc(C3CC3)nc2c1 (stereo unspecified) | 5.3 |
| Cc1cc2n(n1)CC(CNCc1cnn(C)c1)CN2 (stereo unspecified) | 5.25 |
| CN(C)c1ccc(C2CC(=O)Nc3c2cnn3Cc2ccco2)cc1 (stereo unspecified) | -3.08 |
| COCCN1CCC2(COCc3cnc(N4CCOCC4)nc32)C1 (stereo unspecified) | 11.6 |
| O=C(c1ccccc1)N1CCC[C@]2(C[C@@H](OCc3ccccn3)CO2)C1 | -67.5 |
| CC(C)(C)CCS(=O)(=O)NCCc1csc(N2CCCC2)n1 | 8.37 |
| COc1ccccc1CC1CCCN(C(=O)c2cc[nH]n2)C1 (stereo unspecified) | 6.11 |
| CC(=O)c1sc2nc3c(c(C(F)(F)F)c2c1N)CN(C(C)=O)CC3 | -26 |
| CCn1ccnc1CN1CCN(C(C)C(=O)NC2CCCCC2)CC1 (stereo unspecified) | -2.17 |
| Cc1nc(-c2c(C)noc2C)cc(C2CCN(S(=O)(=O)N(C)C)CC2)n1 | 4.62 |
| CCCN(CCC)S(=O)(=O)N(C)Cc1ccncc1 | 12.2 |
| CCn1cc(CN2CCCC(c3[nH]ncc3S(C)(=O)=O)C2)cn1 (stereo unspecified) | 6.5 |
| Cc1cc(NC(=O)CN2CCc3c(nc(C(C)C)n3C)C2)n(C)n1 | -4.94 |
| CC(C)NC(=O)N[C@H]1C[C@@H](c2nc(-c3ccc(F)cc3)no2)N(C)C1 | -7.97 |
| CCC[C@H]1CN(S(=O)(=O)c2ccc(Cl)cc2)C[C@@H]1NC(C)=O | -12.4 |
| c1cc(COC[C@H]2CCC[C@]23CNCCO3)ccn1 | -99.1 |
| O=C(Cc1cccnc1)N1CCC(c2nnc(-c3ccccn3)o2)CC1 | 0.91 |
| CSc1ccc(C2CC(=O)Nc3c2c(=O)[nH]c2ncnn32)cc1 (stereo unspecified) | -8.22 |

| SMILES | cytotoxicity at 10 µM [%] |
| --- | --- |
| CNC(=O)Cc1noc(-c2cc3c(s2)CCCCCC3)n1 | 3.76 |
| COCCN1CCC2(COCc3cnc(-c4ccccc4)nc32)C1 (stereo unspecified) | -111 |
| c1ccc(Cn2cccn2)c(CN2CCC3(CCCNC3)C2)c1 (stereo unspecified) | -13 |
| Cc1cc(C2CCCN2C(=O)COc2ccc(CC#N)cc2)no1 (stereo unspecified) | -38.9 |
| Cc1cc(NCC2CCN(c3ccccc3)C2)n2ncnc2n1 (stereo unspecified) | 67 |
| Cc1cccc(CN2CC[C@H]3CO[C@H](CNC(=O)N(C)C)[C@H]3C2)c1 | 1.47 |
| CC(OCC1CC1)C(=O)N1CCCN(Cc2nccn2C(C)C)CC1 (stereo unspecified) | -11.9 |
| CC(C)c1nsc(N2CCSCC2)n1 | -11.6 |
| CCN(CC)C(=O)c1ccc(-n2ncc(C#N)c2N)cc1 | 0.796 |
| CS(=O)(=O)N1C[C@H]2CC[C@@H](C1)N(Cc1ccc3nsnc3c1)C2 | 3.18 |
| O=C(NCCCSc1ccc(F)cc1)C1CCc2cn[nH]c2C1 (stereo unspecified) | -3.65 |
| COCC(=O)NCC1CCC(c2nnc(-c3ccncc3)o2)CC1 (stereo unspecified) | -3.49 |
| COc1ccc(OC2CCN(C(=O)c3ccc(C(C)=O)s3)CC2)cc1 | 3.58 |
| CCN(CC)S(=O)(=O)c1csc(C(=O)N2CCC(C(N)=O)CC2)c1 | -43.9 |
| Cc1cc(=O)n2c(n1)SCC2CC(=O)NCc1cc(-c2ccco2)on1 (stereo unspecified) | -15.6 |
| c1cc(CN2CCN(Cc3cscn3)CC2)cs1 | 2.45 |
| O=C1CC2(CCN(Cc3cccs3)C2)CN1c1cccc(F)c1 (stereo unspecified) | -148 |
| COCc1nc(CN2CCC3(CCCO3)CCC2=O)no1 (stereo unspecified) | -10.3 |
| O=C(NCc1cccnc1)c1cn(CCc2ccccc2)nn1 | 4.39 |
| c1cncc(COCC2CC[C@H]3[C@H](CCN3CC3CCOCC3)O2)c1 (stereo partly specified) | -71.4 |
| O=C(O)CN1CCC(F)(F)C2(CCN(c3ccccn3)C2)C1 (stereo unspecified) | 1.78 |
| CC(c1nc(C2CC2)no1)N1CCN(c2ccc(C#N)cn2)CC1 (stereo unspecified) | 1.18 |
| COc1cccc(CNCc2c(C(C)C)nn(C)c2N(C)C)c1OC | 1.87 |

| SMILES | cytotoxicity at 10 µM [%] |
| --- | --- |
| CCC1C(=O)NCCN1c1nccc(C)n1 (stereo unspecified) | 0.889 |
| CC(C)C(NC(=O)C1CCCC1)c1cc(O)nc(-c2cccnc2)n1 (stereo unspecified) | 9.82 |
| CSc1nc2cc(C)n(CC(N)=O)c2c(=O)n1CC(C)C | -11.3 |
| CCOc1ncccc1CNC(=O)NC(C)Cn1cccn1 (stereo unspecified) | -15.7 |
| CCCC1CCN(C(=O)c2coc(COc3ccc(OC)cc3)n2)C1 (stereo unspecified) | -0.551 |
| Cc1nc(C(=O)N2CCCC(c3cc(C(F)(F)F)[nH]n3)C2)c[nH]1 (stereo unspecified) | -0.945 |
| NC(=O)CCc1cccc(C2CCNCC2)n1 | -3.28 |
| Cc1ccc(CN2CC[C@]3(C[C@H](OCc4ccccn4)CO3)C2)o1 | -0.617 |
| CC[C@H](C)Nc1nccc(-c2cnc3sc(C)cn3c2=O)n1 | -6.02 |
| CC(=O)N1C[C@H]2C3(CCN(S(C)(=O)=O)CC3)CC[C@@]2(C(=O)N(C)C)C1 | -1.16 |
| CCc1n[nH]c(C2CN(C(=O)c3csnn3)CCO2)n1 (stereo unspecified) | -2.5 |
| CCNC(=O)N1C[C@@H]2OCC(=O)N(Cc3cccnc3)[C@@H]2C1 | 7.95 |
| COc1nccnc1N1CCC2(CC1)C(=O)N(C)c1ccccc12 | -4.89 |
| COCCNc1ccc(CNC(=O)Nc2cn[nH]c2)cc1 | -2.68 |
| O=C1NCCCCC1NCc1csc(-c2ccccn2)n1 (stereo unspecified) | 7.5 |
| CC(=O)c1cccc(OCCCC(=O)NCC2CCCN2C)c1 (stereo unspecified) | 0.71 |
| Cc1cc(C)cc(N2CC(c3nnc(N)s3)CC2=O)c1 (stereo unspecified) | 4.29 |
| Cc1nn(C)c(C)c1C1CCCN1Cc1nc(-c2ccccn2)no1 (stereo unspecified) | -5.29 |
| Cc1noc(C)c1CN1C[C@H]2CNC[C@H]2C1 | 6.62 |
| CN(C)c1ccccc1CN1CCCC(N2CCCC2=O)C1 (stereo unspecified) | -9.13 |
| Cc1cc2ncn(C[C@]3(O)CCCN4CCCC[C@@H]43)c2cc1C | -2.42 |
| Cc1nn(C)c(C)c1C1COCCN1C(=O)c1cc(F)ccc1F (stereo unspecified) | 3.38 |
| O=C(C1CC1)N1CCC(Nc2nc(O)cc(-c3ccsc3)n2)CC1 | 5.29 |

| SMILES | cytotoxicity at 10 µM [%] |
| --- | --- |
| O=C(N[C@H]1CN[C@H]2CCCO[C@H]21)c1cccnc1 | -9.99 |
| CCC(=O)NCC(=O)NCC1(c2c(F)cccc2F)CCCC1 | -0.147 |
| Cc1nc(C)c(C(=O)N2CCCc3c(F)ccc(F)c32)o1 | 7.19 |
| CCSCc1ccc(C(=O)N2CCCN(CC)CC2)cc1 | -5.95 |
| Cc1ccccc1-n1cc(CN(C)C[C@@H]2CCCN3CCCC[C@H]23)cn1 | -3.09 |
| CCC(=O)N1CCC2(CC1)CN(CCO)Cc1ccccc12 | 5.23 |
| CC(C)CC1SCC(=O)Nc2c1cnn2C1CCCC1 (stereo unspecified) | -2.17 |
| Cc1cnc(CN(C)C2CCN(CCCc3cnn(C)c3)C2)o1 (stereo unspecified) | 2.61 |
| Cc1ccc(S(=O)(=O)N2CCN(C)C3(CCC(=O)N(C)CC3)C2)s1 (stereo unspecified) | 8.63 |
| CNC(=O)c1cccnc1NCc1ccc(Cn2cccn2)cc1 | 17.9 |
| CC(C)(C)OC(=O)N[C@H]1CCN(c2cncc(Br)c2)C1 | -52.8 |
| COC1(CNC(=O)NCCc2ccccc2)CCSC1 (stereo unspecified) | -12.6 |
| CCC(CO)N(Cc1ccccn1)C(=O)c1ccc(=O)[nH]c1 (stereo unspecified) | -0.65 |
| CCN(CC)c1nc(Nc2cccc(C(C)O)c2)nc2ccccc12 (stereo unspecified) | 37.6 |
| O=C(CC1CCCO1)NCc1ccc(Br)cc1F (stereo unspecified) | 4.72 |
| CC(=O)N1CC[C@H]2CC(=O)N(C3CCCCC3)CC[C@H]2C1 | 0.325 |
| COc1ccc(CN2CCn3cc(CNC(=O)CC4CC4)nc3C2)cc1 | -82.6 |
| Cc1cn2nc(Sc3nnnn3C)sc2n1 | 17.3 |
| Cc1cncc(C2CCN(C(=O)c3ccc(-n4cccn4)nc3)CC2)n1 | -0.701 |

From ChEMBL document CHEMBL4513216, “Probing the Open Global Health Chemical Diversity Library for Multistage-Active Starting Points for Next-Generation Antimalarials” (ACS Infect Dis, 2020)
